The source made the active and inactive calls. The calls are words filed in the database; no cut-off is given here.
Tests used:
[1] = system: Mus musculus; assay: Analgesic agonist activity in acetic acid induced mouse writhing assay, subcutaneous administration; format: functional; conditions: sc
Outline: (§1)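 Test agents given as solutions: salts in distilled water; free bases dissolved by adding 1 N HCl, then further diluted.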

[2] = species: Rattus norvegicus; assay: Narcotic antagonist activity against an ED80 of morphine in the modified rat tail-flick assay; format: functional
[3] = system: Rattus norvegicus; assay: Compound was tested for the analgesic agonist activity in heat stimulus rat tail-flick assay; Inactive at 26 umol/kg; format: functional, organism-based; outline: as §1
[4] = system: Rattus norvegicus; assay: Compound was tested for analgesic agonist activity in heat stimulus rat tail-flick assay on subcutaneous administration; Inactive at 25 umol/kg; format: functional, organism-based; outline: as §1
[5] = system: Mus musculus; assay: Compound was tested for the analgesic agonist activity in acetic acid induced mouse writhing assay on subcutaneous administration; Inactive at 25 umol/kg; format: functional, organism-based; outline: as §1
[6] = system: Rattus norvegicus; assay: Analgesic agonist activity in heat stimulus rat tail-flick assay on subcutaneous administration; format: functional; conditions: sc; outline: as §1
[7] = system: Mus musculus; assay: Compound was tested for the analgesic agonist activity in acetic acid induced mouse writhing assay on subcutaneous administration; Inactive at 16 umol/kg.; format: functional, organism-based; outline: as §1
[8] = system: Mus musculus; assay: Compound was tested for the analgesic agonist activity in acetic acid induced mouse writhing assay on subcutaneous administration; Inactive at 28 umol/kg.; format: functional, organism-based; outline: as §1
[9] = system: Mus musculus; assay: Compound was tested for the analgesic agonist activity in acetic acid induced mouse writhing assay on subcutaneous administration; Inactive at 26 umol/kg.; format: functional, organism-based; outline: as §1
[10] = system: Rattus norvegicus; assay: Compound was tested for analgesic agonist activity in heat stimulus rat tail-flick assay on subcutaneous administration; Inactive at 25 mg/kg; format: functional, organism-based; design: dose 25 mg/kg; outline: as §1
[11] = system: Mus musculus; assay: Compound was tested for the analgesic agonist activity in acetic acid induced mouse writhing assay on subcutaneous administration; Inactive at 25 umol/kg.; format: functional, organism-based; outline: as §1
[12] = system: Mus musculus; assay: Compound was tested for the analgesic agonist activity in acetic acid induced mouse writhing assay on subcutaneous administration; Inactive at 20 umol/kg.; format: functional, organism-based; outline: as §1
[13] = system: Mus musculus; assay: Compound was tested for the analgesic agonist activity in acetic acid induced mouse writhing assay on subcutaneous administration; Inactive at 23 umol/kg.; format: functional, organism-based; outline: as §1

Compound	ED50 [1] [µmol/kg]	ED50 [2] [µmol/kg]	ED50 [6] [µmol/kg]	further results
CC(C)=CCN1CC[C@@]2(C)c3cc(O)ccc3C[C@@H]1[C@@H]2C	13	36.4	–	–
COc1ccc2c3c1O[C@H]1[C@H](O)C(CO)(CO)[C@H](C)C4[C@@H](C2)N(C)CC[C@@]341 (some centres undefined)	> 26	–	–	ED50 [3]: inactive
CC[C@@H]1C2[C@H]3Cc4ccc(OC)c5c4[C@@]2(CCN3C)[C@@H](O5)[C@H](O)C1(CO)CO (some centres undefined)	–	–	–	ED50 [4]: inactive; ED50 [5]: inactive
CC[C@@H]1C2[C@H]3Cc4ccc(OC)c5c4[C@@]2(CCN3CC2CCC2)[C@@H](O5)C(=O)C1(C)C (some centres undefined)	> 23	> 23	–	–
COc1ccc2c3c1O[C@H]1C(=O)C(C)(C)[C@H](C)C4[C@@H](C2)N(CC2CCC2)CC[C@@]341 (some centres undefined)	17.2	4.7	–	–
COc1ccc2c3c1O[C@H]1[C@@H](O)C(C)(C)CC4[C@@H](C2)N(C)CC[C@@]341 (some centres undefined)	12.7	–	–	–
CC[C@@H]1C2[C@H]3Cc4ccc(OC)c5c4[C@@]2(CCN3C)[C@@H](O5)[C@@H]2OC[C@]12C (some centres undefined)	11.1	–	> 28	–
CC[C@@H]1C2[C@H]3Cc4ccc(O)c5c4[C@@]2(CCN3CC2CC2)[C@@H](O5)C(=O)C1(C)C (some centres undefined)	–	2.4	–	ED50 [7]: inactive
COc1ccc2c3c1O[C@H]1C(=O)C(C)(C)CC4[C@@H](C2)N(CC2CC2)CC[C@@]341 (some centres undefined)	5.3	6.7	–	–
CC1(C)CC2[C@H]3Cc4ccc(O)c5c4[C@@]2(CCN3CC2CC2)[C@@H](O5)C1=O (some centres undefined)	–	1.2	–	ED50 [8]: inactive
COc1ccc2c3c1O[C@H]1C(=O)C(C)(C)CC4[C@@H](C2)N(CC2CCC2)CC[C@@]341 (some centres undefined)	–	> 26	–	ED50 [9]: inactive
C[C@@H]1C2[C@H]3Cc4ccc(O)c5c4[C@@]2(CCN3CC2CCC2)[C@@H](O5)C(=O)C1(C)C (some centres undefined)	> 25	> 25	–	–
COc1ccc2c3c1O[C@H]1[C@H](O)C(CO)(CO)CC4[C@@H](C2)N(C)CC[C@@]341 (some centres undefined)	–	–	–	ED50 [10]: inactive; ED50 [11]: inactive
COc1ccc2c3c1O[C@H]1[C@@H]4OC[C@]4(C)CC4[C@@H](C2)N(C)CC[C@@]341 (some centres undefined)	1.9	–	> 30	–
CC[C@@H]1C2[C@H]3Cc4ccc(OC)c5c4[C@@]2(CCN3C)[C@@H](O5)[C@H](O)C1(C)C (some centres undefined)	21.5	–	> 22	–
COc1ccc2c3c1O[C@H]1[C@@H](O)C=C[C@H]4[C@@H](C2)N(C)CC[C@@]341 [CODEINE]	10.3	–	75	–
CN1CC[C@]23c4c5ccc(O)c4O[C@H]2C(=O)C(C)(C)CC3[C@H]1C5 (some centres undefined)	0.19	–	0.99	–

Compound	ED50 [1] [µmol/kg]	ED50 [2] [µmol/kg]	ED50 [6] [µmol/kg]	further results
COc1ccc2c3c1O[C@H]1[C@@H]4OC[C@]4(C)[C@H](C)C4[C@@H](C2)N(C)CC[C@@]341 (some centres undefined)	1.8	–	> 23	–
COc1ccc2c3c1O[C@H]1[C@H](O)C(C)(C)CC4[C@@H](C2)N(C)CC[C@@]341 (some centres undefined)	6.5	–	30.4	–
CC1(C)CC2[C@H]3Cc4ccc(O)c5c4[C@@]2(CCN3CC2CCC2)[C@@H](O5)C1=O (some centres undefined)	2.2	> 24	–	–
COc1ccc2c3c1O[C@H]1C(=O)C(C)(C)[C@H](C)C4[C@@H](C2)N(CC2CC2)CC[C@@]341 (some centres undefined)	> 26	7.3	–	–
COc1ccc2c3c1O[C@H]1[C@H](O)C(C)(C)[C@H](C)C4[C@@H](C2)N(C)CC[C@@]341 (some centres undefined)	3.8	–	15.6	–
CC[C@@H]1C2[C@H]3Cc4ccc(OC)c5c4[C@@]2(CCN3CC2CC2)[C@@H](O5)C(=O)C1(C)C (some centres undefined)	–	> 20	–	ED50 [12]: inactive
COc1ccc2c3c1O[C@H]1C(=O)C(C)(C)[C@H](C)C4[C@@H](C2)N(C)CC[C@@]341 (some centres undefined)	2.5	–	4.2	–
C[C@@H]1C2[C@H]3Cc4ccc(O)c5c4[C@@]2(CCN3CC2CC2)[C@@H](O5)C(=O)C1(C)C (some centres undefined)	–	0.38	–	ED50 [13]: inactive
C[C@H]1[C@H]2Cc3ccc(O)cc3[C@]1(C)CCN2CC1CC1 [CYCLAZOCINE]	0.41	0.81	–	–
Oc1ccc2c(c1)[C@@]13CCCC[C@@]1(O)[C@@H](C2)N(CC1CCC1)CC3 [BUTORPHANOL]	0.34	2	–	–
COc1ccc2c3c1O[C@H]1C(=O)C(C)(C)CC4[C@@H](C2)N(C)CC[C@@]341 (some centres undefined)	3.9	–	9.8	–
COc1ccc2c3c1O[C@H]1C(=O)CC[C@H]4[C@@H](C2)N(C)CC[C@]314 [HYDROCODONE]	2.4	–	5.2	–
CC[C@@H]1C2[C@H]3Cc4ccc(O)c5c4[C@@]2(CCN3CC2CCC2)[C@@H](O5)C(=O)C1(C)C (some centres undefined)	18.5	2.8	–	–
CC[C@@H]1C2[C@H]3Cc4ccc(O)c5c4[C@@]2(CCN3C)[C@@H](O5)C(=O)C1(C)C (some centres undefined)	0.6	–	0.62	–
CC[C@@H]1C2[C@H]3Cc4ccc(OC)c5c4[C@@]2(CCN3C)[C@@H](O5)C(=O)C1(C)C (some centres undefined)	4.4	–	13.9	–
CN1CC[C@]23c4c5ccc(O)c4O[C@H]2C(=O)CC[C@H]3[C@H]1C5 [HYDROMORPHONE]	–	–	1.3	–

From ChEMBL document CHEMBL1121639, “Analgesic narcotic antagonists. 5. 7,7-Dimethyldihydrocodeinones and 7,7-dimethyldihydromorphinones” (1981)
